For assay [1], the species on record is Rattus norvegicus. Briefly: Reduction of testosterone-induced prostate weight increase in Sprague-Dawley rat by modified Hersherberger assay relative to control. Type of assay: functional, Prostate gland. The arrangement: concentration or dose not given beside the values. In outline:
(§1)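 Rats castrated at three weeks old, then dosed orally by gavage once daily for five days in 30% (w/v) hydroxypropyl-β-cyclodextrin, together with testosterone propionate 0.1 mg/day (about 1.3 mg/kg) s.c. in sesame oil. At necropsy, ventral prostate wet weight was measured. Values are body-weight-adjusted means of three or four animals.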

The species entered for assay [2] is Rattus norvegicus. Briefly: Inhibition of testosterone-induced prostate weight increase in Sprague-Dawley rat by modified Hersherberger assay. Type of assay: functional, Prostate gland. The method in brief:
as §1

We go through 26 compounds from ChEMBL document CHEMBL1146271, “The discovery of a potent orally efficacious indole androgen receptor antagonist through in vivo screening” (2007).

Calls of active or inactive are those of the source. No cut-off for these calls is given here. Bounds are passed on as bounds.

`CC(O)(c1cc2cc(C#N)c(C(F)(F)F)cc2[nH]1)C(F)(F)F` (single isomer, unassigned; (-)) came in with an Activity in the assay listed under Rattus norvegicus [1] of 80%. In the assay listed under Rattus norvegicus [2], the ID50 is on record as 0.13 mg/day.

Compound `CC(O)(c1cc2cc(C#N)c(C(F)(F)F)cc2[nH]1)C(F)(F)F` (stereo in doubt; 6i) yielded an Activity in the assay filed under Rattus norvegicus [1] of 82%.

`CSCC(C)(O)c1cc2cc([N+](=O)[O-])c(C(F)(F)F)cc2[nH]1` (stereo not given): in the assay filed under Rattus norvegicus [1], the Activity is reported as 66%.

Regarding `CC(O)(CCl)c1cc2cc([N+](=O)[O-])c(C(F)(F)F)cc2[nH]1` (stereo not given), in the assay listed under Rattus norvegicus [1], the Activity is reported as 38%.

With `CC(O)(c1cc2cc(C#N)c(C(F)(F)F)cc2[nH]1)C(F)(F)F` (single isomer, unassigned; (+)), the Activity in the assay filed under Rattus norvegicus [1] is given as 76%. This compound also gave an ID50 in the assay listed under Rattus norvegicus [2] of 0.43 mg/day.

Take `CC(C)(O)c1[nH]c2cc(C(F)(F)F)c(C#N)cc2c1I`: the Activity in the assay filed under Rattus norvegicus [1] stood at 81%. In the assay filed under Rattus norvegicus [2], this compound showed an ID50 of 1.1 mg/day.

`CCC(C)(O)c1cc2cc([N+](=O)[O-])c(C(F)(F)F)cc2[nH]1` (stereo not given): the Activity in the assay listed under Rattus norvegicus [1] is 63%.

As to `CC(C)(O)c1cc2cc([N+](=O)[O-])c(C(F)(F)F)cc2[nH]1`, the Activity in the assay listed under Rattus norvegicus [1] was 32%.

Compound `CC(O)(c1[nH]c2cc(C(F)(F)F)c(C#N)cc2c1Cl)C(F)(F)F` (stereo not given) returned an Activity in the assay filed under Rattus norvegicus [1] of 66%.

For `CC(O)(CS(=O)(=O)c1ccc(F)cc1)C(=O)Nc1ccc(C#N)c(C(F)(F)F)c1` (stereo not given) [BICALUTAMIDE], the Activity in the assay filed under Rattus norvegicus [1] amounted to 75%. In the assay listed under Rattus norvegicus [2], this compound came in with an ID50 of 0.29 mg/day.

As for `CC(O)c1cc2cc([N+](=O)[O-])c(C(F)(F)F)cc2[nH]1` (stereo not given), the outcome in the assay listed under Rattus norvegicus [1] (Prostate gland) was inactive.

With `Cc1c(C(C)(C)O)[nH]c2cc(C(F)(F)F)c(C#N)cc12`, the Activity in the assay listed under Rattus norvegicus [1] was determined as 55%.

Consider `CC(O)(CO)c1cc2cc([N+](=O)[O-])c(C(F)(F)F)cc2[nH]1` (stereo not given), for which the Activity in the assay filed under Rattus norvegicus [1] is recorded as 58%.

As for `CC(C)(O)c1[nH]c2cc(C(F)(F)F)c(C#N)cc2c1Br`, in the assay filed under Rattus norvegicus [2], the ID50 is given as 0.8 mg/day.

In the assay listed under Rattus norvegicus [1], `CC(O)(c1cc2cc(Cl)c(C(F)(F)F)cc2[nH]1)C(F)(F)F` (stereo not given) showed an Activity of 30%.

For the compound `C=Cc1c(C(C)(C)O)[nH]c2cc(C(F)(F)F)c([N+](=O)[O-])cc12`, in the assay filed under Rattus norvegicus [1] (Prostate gland), the result was inactive.

In turn, `CC(O)(c1[nH]c2cc(C(F)(F)F)c(C#N)cc2c1I)C(F)(F)F` (stereo not given) displayed an Activity in the assay filed under Rattus norvegicus [1] of 79%.

`CC(C)(O)c1[nH]c2cc(C(F)(F)F)c(C#N)cc2c1Cl`: in the assay filed under Rattus norvegicus [2], the ID50 is >3 mg/day.

In the assay listed under Rattus norvegicus [1], `CC(C)(O)c1[nH]c2cc(C(F)(F)F)c([N+](=O)[O-])cc2c1C#N` registered an Activity of 56%.

Turning to `CC(O)(c1cc2cc([N+](=O)[O-])c(C(F)(F)F)cc2[nH]1)C(F)(F)F` (stereo not given), the Activity in the assay filed under Rattus norvegicus [1] was 78%.

As to `CC(C)(O)c1[nH]c2cc(C(F)(F)F)c([N+](=O)[O-])cc2c1I`, the Activity in the assay filed under Rattus norvegicus [1] is 59%.

For `Cn1c(C(C)(O)C(F)(F)F)cc2cc(C#N)c(C(F)(F)F)cc21` (stereo not given), the Activity in the assay listed under Rattus norvegicus [1] amounted to 90%.

On to `Cc1c(C(C)(C)O)[nH]c2cc(C(F)(F)F)c([N+](=O)[O-])cc12`, for which the Activity in the assay filed under Rattus norvegicus [1] was 37%.

The compound `CC(C)(O)c1[nH]c2cc(C(F)(F)F)c([N+](=O)[O-])cc2c1Br` returned an Activity in the assay filed under Rattus norvegicus [1] of 71%.

In the assay filed under Rattus norvegicus [1], `CC(C)(O)c1[nH]c2cc(C(F)(F)F)c([N+](=O)[O-])cc2c1Cl` gave an Activity of 81%.

`CC(O)(c1cc2cc(C#N)ccc2[nH]1)C(F)(F)F` (stereo not given): the Activity in the assay listed under Rattus norvegicus [1] came out at 55%.
